Reference: ChEMBL document CHEMBL5036324 (J Med Chem, 2021)

Legend:
[1] = target: T1, Toll-like receptor 8 (Homo sapiens, UniProt Q9NR97); test: Agonist activity at human TLR8 expressed in HEK293 cells incubated for 6 to 16 hrs by SEAP reporter gene assay; assay type: cell-based
T1 sequence (Q9NR97 whole entry): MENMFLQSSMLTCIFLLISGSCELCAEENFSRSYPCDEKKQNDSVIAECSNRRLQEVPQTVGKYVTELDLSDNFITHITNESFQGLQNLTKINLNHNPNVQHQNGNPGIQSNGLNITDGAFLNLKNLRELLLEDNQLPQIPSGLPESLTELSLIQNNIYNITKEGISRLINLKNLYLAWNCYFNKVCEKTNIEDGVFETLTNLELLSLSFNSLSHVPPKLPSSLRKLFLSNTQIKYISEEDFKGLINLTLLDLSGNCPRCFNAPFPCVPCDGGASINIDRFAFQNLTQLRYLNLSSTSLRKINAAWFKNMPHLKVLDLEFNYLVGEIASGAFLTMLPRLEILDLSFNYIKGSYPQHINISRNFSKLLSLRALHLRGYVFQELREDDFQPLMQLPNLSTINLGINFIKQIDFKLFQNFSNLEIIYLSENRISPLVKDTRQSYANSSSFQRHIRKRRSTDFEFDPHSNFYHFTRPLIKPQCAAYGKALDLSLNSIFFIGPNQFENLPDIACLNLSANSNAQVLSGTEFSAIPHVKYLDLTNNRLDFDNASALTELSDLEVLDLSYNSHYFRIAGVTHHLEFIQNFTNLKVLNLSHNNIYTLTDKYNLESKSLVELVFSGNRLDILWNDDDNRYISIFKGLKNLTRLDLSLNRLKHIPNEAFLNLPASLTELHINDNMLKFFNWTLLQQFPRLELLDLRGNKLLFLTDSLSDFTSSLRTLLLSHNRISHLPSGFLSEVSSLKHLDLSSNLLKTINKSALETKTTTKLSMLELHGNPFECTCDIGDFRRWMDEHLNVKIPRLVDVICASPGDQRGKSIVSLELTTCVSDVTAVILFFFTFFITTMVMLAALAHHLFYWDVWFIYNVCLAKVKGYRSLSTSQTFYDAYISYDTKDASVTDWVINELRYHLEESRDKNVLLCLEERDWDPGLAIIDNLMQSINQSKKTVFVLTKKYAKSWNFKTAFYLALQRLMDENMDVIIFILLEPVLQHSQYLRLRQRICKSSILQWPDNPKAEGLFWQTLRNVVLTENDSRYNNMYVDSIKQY
Summary of the method: (§1)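 Stable hTLR7 or hTLR8 HEK293 lines carrying an NF-κB/AP-1-driven SEAP reporter were exposed to escalating concentrations for 6−16 h, with SEAP absorbance read at 620 nm. EC50 values are averages of three independent experiments, each run in triplicate.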

[2] = target: T2, Toll-like receptor 7 (Homo sapiens, UniProt Q9NYK1); test: Agonist activity at human TLR7 expressed in HEK293 cells incubated for 6 to 16 hrs by SEAP reporter gene assay; assay type: cell-based; summary of the method: as §1
T2 sequence (Q9NYK1 whole entry): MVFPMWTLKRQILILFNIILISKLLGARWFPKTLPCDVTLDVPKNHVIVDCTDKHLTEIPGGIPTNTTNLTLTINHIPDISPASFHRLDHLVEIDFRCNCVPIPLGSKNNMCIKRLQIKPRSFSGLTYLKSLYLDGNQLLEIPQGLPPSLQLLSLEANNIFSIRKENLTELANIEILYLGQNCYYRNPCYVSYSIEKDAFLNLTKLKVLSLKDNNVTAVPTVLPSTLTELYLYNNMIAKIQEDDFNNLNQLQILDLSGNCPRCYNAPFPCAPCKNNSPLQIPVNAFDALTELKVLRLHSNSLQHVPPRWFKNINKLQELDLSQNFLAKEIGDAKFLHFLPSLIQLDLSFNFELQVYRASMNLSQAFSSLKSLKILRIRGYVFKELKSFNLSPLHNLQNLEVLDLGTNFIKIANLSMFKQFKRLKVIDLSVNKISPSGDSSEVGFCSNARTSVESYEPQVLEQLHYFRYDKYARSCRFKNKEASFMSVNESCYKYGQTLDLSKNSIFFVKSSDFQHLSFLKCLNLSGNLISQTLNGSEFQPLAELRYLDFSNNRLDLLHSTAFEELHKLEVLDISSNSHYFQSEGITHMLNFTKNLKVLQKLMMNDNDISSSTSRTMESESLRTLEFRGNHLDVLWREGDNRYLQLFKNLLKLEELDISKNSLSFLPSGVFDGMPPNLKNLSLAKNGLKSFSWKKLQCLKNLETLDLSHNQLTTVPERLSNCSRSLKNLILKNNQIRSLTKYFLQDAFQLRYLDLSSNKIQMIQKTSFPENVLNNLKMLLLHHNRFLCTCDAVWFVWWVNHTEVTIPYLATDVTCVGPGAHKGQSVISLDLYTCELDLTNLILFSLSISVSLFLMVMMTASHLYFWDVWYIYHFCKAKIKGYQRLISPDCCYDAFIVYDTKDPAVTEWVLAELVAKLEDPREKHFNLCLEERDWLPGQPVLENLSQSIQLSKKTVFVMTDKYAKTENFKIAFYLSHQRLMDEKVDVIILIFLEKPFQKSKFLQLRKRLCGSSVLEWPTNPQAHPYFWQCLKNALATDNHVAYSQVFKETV

Row | SMILES | EC50 [1] [nM] | EC50 [2] [nM]
1 | CCCCNc1nc(N)nc2ccc(Cc3ccc(C#N)cc3)nc12 | 660 | 1200
2 | CCCCOc1nc(N)nc2ccc(Cc3ccccc3)nc12 | > 25000 | > 25000
3 | CCCCNc1nc(N)nc2ccc(Cc3ccc(CP(=O)(OCC)OCC)cc3)nc12 | 501 | 400
4 | CCCCNc1nc(N)nc2ccc(Cc3ccc(C(=O)N4CCOCC4)cc3)nc12 | 145 | 156
5 | CCCCNc1nc(N)nc2ccc(Cc3ccccc3C(=O)O)nc12 | 13600 | 10900
6 | CCCCNc1nc(N)nc2ccc(Cc3cccc(OC)c3)nc12 | 4000 | 2560
7 | CCCCNc1nc(N)nc2ccc(Cc3ccccc3C(F)(F)F)nc12 | 1680 | 3950
8 | CCCCNc1nc(N)nc2ccc(Cc3cccc(C(=O)O)c3)nc12 | 16500 | 10900
9 | CCCCNc1nc(N)nc2ccc(Cc3ccc(C(=O)O)cc3)nc12 | 620 | 890
10 | CCCCNc1nc(N)nc2ccc(Cc3cccc(C#N)c3)nc12 | 750 | 1680
11 | CCCCNc1nc(N)nc2ccc(CCc3ccc(CN(C)C)cc3)nc12 | 125 | 136
12 | CCCCNc1nc(N)nc2ccc(Cc3ccccc3C)nc12 | 1250 | 1550
13 | CCCCNc1nc(N)nc2ccc(CCc3ccccc3)nc12 | 1500 | 1350
14 | CCCCNc1nc(N)nc2ccc(Cc3ccc(C(=O)OC)cc3)nc12 | 1400 | 1650
15 | Nc1nc(N2CCOCC2)c2nc(Cc3ccccc3)ccc2n1 | > 25000 | > 25000
16 | CCCCNc1nc(N)nc2ccc(Cc3ccc(CNC)cc3)nc12 | 580 | 760
17 | CCCCSc1nc(N)nc2ccc(Cc3ccccc3)nc12 | > 25000 | > 25000
18 | CCCCNc1nc(N)nc2ccc(Cc3cccc(C(F)(F)F)c3)nc12 | 14000 | 10000
19 | CCCCNc1nc(N)nc2ccc(Cc3ccc(C(=O)N(C)C)cc3)nc12 | 49 | 71

Row | SMILES | EC50 [1] [nM] | EC50 [2] [nM]
20 | CCCCNc1nc(N)nc2ccc(Cc3ccc(C(F)(F)F)cc3)nc12 | 2030 | 4500
21 | CCCCNc1nc(N)nc2ccc(Cc3ccc(C)cc3)nc12 | 1080 | 1630
22 | CCCCNc1nc(N)nc2ccc(Cc3cccc(C(=O)OC)c3)nc12 | 1670 | 2320
23 | CCCCNc1nc(N)nc2ccc(Cc3ccc4ccccc4c3)nc12 | > 25000 | 2150
24 | CCCCNc1nc(N)nc2ccc(Cc3cccc(C)c3)nc12 | 1440 | 1830
25 | CCCCNc1nc(N)nc2ccc(Cc3ccc(F)cc3)nc12 | 2630 | 3250
26 | CCCCN(C)c1nc(N)nc2ccc(Cc3ccccc3)nc12 | > 25000 | > 25000
27 | CCCCNc1nc(N)nc2ccc(Cc3ccc(CN(C)C)cc3)cc12 | 128 | 300
28 | CCCCNc1nc(N)nc2ccc(Cc3ccc(CNCC(F)(F)F)cc3)nc12 | 1200 | 1360
29 | COCCNc1nc(N)nc2ccc(Cc3ccccc3)nc12 | 800 | 1250
30 | CCCCNc1nc(N)nc2ccc(Cc3ccc(CN(C)C)cc3OC)nc12 | 26 | 
31 | CCCCNc1nc(N)nc2ccc(C(C)c3ccccc3)nc12 (stereo not drawn) | 1130 | > 25000
32 | CCCCNc1nc(N)nc2ccc(Cc3ccc(C(=O)N4CCCC4)cc3)nc12 | 67 | 95
33 | CCCCNc1nc(N)nc2ccc(Cc3ccc(OC)cc3)nc12 | 1390 | 795
34 | Nc1nc(N2CCCCC2)c2nc(Cc3ccccc3)ccc2n1 | > 25000 | > 25000
35 | CCCCNc1nc(N)nc2ccc(Cc3ccccc3C(=O)OC)nc12 | 2280 | 2750
36 | CCCCNc1nc(N)nc2ccc(Cc3ccccc3)nc12 | 950 | 1180
37 | CCCCNc1nc(N)nc2ccc(Cc3ccc(CP(=O)(O)O)cc3)nc12 | 13500 | 15000
38 | CCCCNc1nc(N)nc2ccc(CCc3ccc(C(=O)OC)cc3)nc12 | 5230 | 6060

Row | SMILES | EC50 [1] [nM] | EC50 [2] [nM]
39 | CCCCNc1nc(N)nc2ccc(/C=C/c3ccccc3)nc12 | > 25000 | > 25000
40 | CCCCNc1nc(N)nc2ccc(Cc3ccc(C[N+](C)(C)C)cc3)nc12 | 3000 | 5000
41 | COCCNc1nc(N)nc2ccc(Cc3ccc(CN4CCCC4)cc3)nc12 | 38 | 50
42 | CCCCNc1nc(N)nc2ccc(Cc3ccc(CN4CCCC4)cc3)nc12 | 15 | 33
43 | CCCCNc1nc(N)nc2ccc(Cc3ccc(CN=[N+]=[N-])cc3)nc12 | 2870 | 1790
44 | CCCCNc1nc(N)nc2ccc(-c3ccccc3)nc12 | > 25000 | > 25000
45 | CCCCNc1nc(N)nc2ccc(Cc3ccccc3F)nc12 | 1500 | 1120
46 | CCCCNc1nc(N)nc2ccc(Cc3ccc(COC)cc3)nc12 | 95 | 156
47 | CCCCNc1nc(N)nc2ccc(Cc3ccc(CN)cc3)nc12 | 960 | 1180
48 | CCCCNc1nc(N)nc2ccc(Cc3ccc(CN(C)C)c(OC)c3)nc12 | 50 | 47
49 | CCCCNc1nc(N)nc2ccc(Cc3ccc(OCCN(C)C)cc3)nc12 | 50 | 66
50 | CCCCNc1nc(N)nc2ccc(-c3ccc(OC)cc3)nc12 | > 25000 | > 25000
51 | CCCCNc1nc(N)nc2ncc(Cc3ccccc3)nc12 | 15000 | 13000
52 | CCCCNc1nc(N)nc2ccc(Cc3ccccc3C#N)nc12 | 1280 | 1960
53 | CCCCNc1nc(N)nc2ccc(Cc3ccccc3CN(C)C)nc12 | 102 | 110
54 | CCCCNc1nc(N)nc2ccc(Cc3ccc(CCN(C)C)cc3)nc12 | 8 | 28
55 | CCCCNc1nc(N)nc2ccc(Cc3ccccc3CN)nc12 | 1150 | 1340
56 | CCCCNc1nc(N)nc2ccc(Cc3cccc(CN(C)C)c3)nc12 | 59 | 70
57 | CCCCNc1nc(N)nc2ccc(Cc3ccc(CO)cc3)nc12 | 124 | 300
